From ChEMBL document CHEMBL5653622 (Oncotarget, 2016)
Active and inactive are the calls of the source. The calls are words filed in the database; no cut-off is given here.

Legend:
[1] = biological target: Ephrin type-B receptor 1 (Homo sapiens) (UniProt P54762); test: Inhibition of human EPH-B1 assessed as remaining activity at 10 uM in presence of ATP by radiometric kinase assay relative to control
[2] = system: HT-29; test: Induction of apoptosis in human HT-29 cells assessed as phosphorylation of H2AX on S139 in presence of gemcitabine by Western blotting analysis; format: functional, cell-based
[3] = biological target: Rho-associated protein kinase 2 (Homo sapiens) (UniProt O75116); test: Inhibition of human ROCK2 assessed as remaining activity at 10 uM in presence of ATP by radiometric kinase assay relative to control
[4] = biological target: MAP kinase-activated protein kinase 2 (Homo sapiens) (UniProt P49137); test: Inhibition of human MAPKAP-K2 assessed as remaining activity at 10 uM in presence of ATP by radiometric kinase assay relative to control
Sequence of MAP kinase-activated protein kinase 2 (Homo sapiens) (P49137 whole entry, looked up): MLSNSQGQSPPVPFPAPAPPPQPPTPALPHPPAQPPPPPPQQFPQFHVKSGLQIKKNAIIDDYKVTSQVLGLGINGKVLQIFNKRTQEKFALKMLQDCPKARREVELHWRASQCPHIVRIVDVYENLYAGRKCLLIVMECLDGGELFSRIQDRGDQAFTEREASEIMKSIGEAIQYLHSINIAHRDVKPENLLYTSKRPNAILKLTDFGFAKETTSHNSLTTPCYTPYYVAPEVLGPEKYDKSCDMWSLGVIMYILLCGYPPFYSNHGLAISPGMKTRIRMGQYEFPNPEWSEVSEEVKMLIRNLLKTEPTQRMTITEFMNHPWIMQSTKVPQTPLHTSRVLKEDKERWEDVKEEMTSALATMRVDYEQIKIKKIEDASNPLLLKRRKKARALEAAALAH

[5] = Cmax in BALB/C mouse plasma at 10 mg/kg, po by LC/MS-MS analysis; format: ADME, organism-based
Summary of the method: (§1)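 Female BALB/c mice received a single 10mg/kg bolus i.v. or p.o. Plasma (and spleen homogenate) extracted with methanol containing internal standards. Concentrations were measured by LC/MS-MS and PK parameters calculated with modelling software.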

[6] = biological target: Testis-specific serine/threonine-protein kinase 1 (Homo sapiens) (UniProt Q9BXA7); test: Inhibition of human TSSK1 assessed as remaining activity at 10 uM in presence of ATP by radiometric kinase assay relative to control
[7] = system: Mus musculus; test: In vivo inhibition of CHK1 in CRTac:Ncr-Fox1 mouse xenografted with human HT-29 cells assessed as reduction of phosphorylation of CHK1 on S296 at 100 mg/kg, po administered for 24 hrs by Western blotting analysis; format: functional, organism-based
Summary of the method: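 HT29 s.c. xenografts in female athymic nude mice. Single gemcitabine dose 100mg/kg i.v. on day 0, then one inhibitor dose 50 or 100mg/kg p.o. (DPTW vehicle) 24h later. Tumors taken 24h after the last dose, western blotted, and signals quantified by normalizing to GAPDH.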

[8] = Toxicity in Emu-Myc driven transgenic mouse transplant model of B-cell lymphoma assessed as reduction in weight of bone marrow at 150 mg/kg, po administered for 9 days; format: organism-based; settings: in vivo, 216 h, time 9 day
[9] = biological target: Ribosomal protein S6 kinase alpha-1 (Homo sapiens, UniProt Q15418); test: Inhibition of human RSK1 assessed as remaining activity at 10 uM in presence of ATP by radiometric kinase assay relative to control
[10] = biological target: RAC-alpha serine/threonine-protein kinase (Homo sapiens) (UniProt P31749); test: Inhibition of human PKBa assessed as remaining activity at 10 uM in presence of ATP by radiometric kinase assay relative to control
Sequence of RAC-alpha serine/threonine-protein kinase (Homo sapiens) (P31749 whole entry): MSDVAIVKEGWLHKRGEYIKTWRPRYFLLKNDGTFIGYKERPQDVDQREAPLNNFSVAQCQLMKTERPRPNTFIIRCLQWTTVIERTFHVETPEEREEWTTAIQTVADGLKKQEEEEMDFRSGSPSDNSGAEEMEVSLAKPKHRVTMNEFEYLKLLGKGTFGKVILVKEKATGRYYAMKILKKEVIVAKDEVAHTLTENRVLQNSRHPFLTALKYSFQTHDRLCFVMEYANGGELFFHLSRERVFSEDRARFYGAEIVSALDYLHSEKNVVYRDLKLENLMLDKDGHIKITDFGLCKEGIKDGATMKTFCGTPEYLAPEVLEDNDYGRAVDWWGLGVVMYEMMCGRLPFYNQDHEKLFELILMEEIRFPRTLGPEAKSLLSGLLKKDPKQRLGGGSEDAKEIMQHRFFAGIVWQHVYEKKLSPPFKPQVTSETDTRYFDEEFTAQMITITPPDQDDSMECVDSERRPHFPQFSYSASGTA

[11] = biological target: Homeodomain-interacting protein kinase 3 (Homo sapiens) (UniProt Q9H422); test: Inhibition of human HIPK3 assessed as remaining activity at 10 uM in presence of ATP by radiometric kinase assay relative to control
Sequence of Homeodomain-interacting protein kinase 3 (Homo sapiens) (Q9H422 whole entry, looked up): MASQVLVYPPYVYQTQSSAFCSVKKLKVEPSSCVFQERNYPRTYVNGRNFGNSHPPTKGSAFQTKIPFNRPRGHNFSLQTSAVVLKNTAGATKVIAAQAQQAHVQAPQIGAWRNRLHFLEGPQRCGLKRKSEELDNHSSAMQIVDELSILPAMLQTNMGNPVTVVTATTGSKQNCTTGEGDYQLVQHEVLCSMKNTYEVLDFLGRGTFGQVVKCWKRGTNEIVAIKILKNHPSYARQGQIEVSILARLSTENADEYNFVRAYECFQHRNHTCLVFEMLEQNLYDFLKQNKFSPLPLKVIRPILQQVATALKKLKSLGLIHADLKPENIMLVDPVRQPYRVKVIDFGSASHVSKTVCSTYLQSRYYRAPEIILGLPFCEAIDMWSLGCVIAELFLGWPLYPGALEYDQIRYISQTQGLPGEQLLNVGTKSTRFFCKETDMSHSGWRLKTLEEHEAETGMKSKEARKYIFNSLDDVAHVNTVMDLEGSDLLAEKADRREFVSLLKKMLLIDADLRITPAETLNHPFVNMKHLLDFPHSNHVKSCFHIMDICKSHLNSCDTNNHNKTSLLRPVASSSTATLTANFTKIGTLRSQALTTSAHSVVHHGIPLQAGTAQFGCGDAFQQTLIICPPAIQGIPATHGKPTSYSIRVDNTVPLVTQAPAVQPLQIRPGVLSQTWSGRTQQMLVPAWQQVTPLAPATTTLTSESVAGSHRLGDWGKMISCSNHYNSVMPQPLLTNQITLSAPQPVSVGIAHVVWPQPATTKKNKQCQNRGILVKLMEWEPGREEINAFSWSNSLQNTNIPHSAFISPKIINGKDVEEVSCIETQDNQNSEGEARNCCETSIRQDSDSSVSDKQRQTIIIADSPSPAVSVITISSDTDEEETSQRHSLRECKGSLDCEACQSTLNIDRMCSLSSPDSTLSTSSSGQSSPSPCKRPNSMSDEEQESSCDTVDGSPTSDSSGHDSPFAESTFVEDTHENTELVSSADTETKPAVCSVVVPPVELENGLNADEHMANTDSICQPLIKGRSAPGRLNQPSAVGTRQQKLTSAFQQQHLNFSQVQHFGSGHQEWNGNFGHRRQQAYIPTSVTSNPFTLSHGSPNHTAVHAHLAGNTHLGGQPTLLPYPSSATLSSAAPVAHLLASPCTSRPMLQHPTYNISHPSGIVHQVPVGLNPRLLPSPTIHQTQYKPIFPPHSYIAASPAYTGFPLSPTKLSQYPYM

[12] = system: Mus musculus; test: In vivo inhibition of CHK1 in CRTac:Ncr-Fox1 athymic mouse xenografted with human Calu-6 cells assessed as inhibition of CHK1 phosphorylation on S296 at 150 mg/kg, po in presence of gemcitabine and carboplatin by Western blotting analysis; format: functional, organism-based
Summary of the method: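 Female CRTac:Ncr-Fox1(nu) athymic mice carried s.c. Calu6 xenografts. Tumors were taken 6h after the last inhibitor dose, lysed in CHAPS buffer, and immunoblotted with GAPDH as loading control.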

[13] = AUC (0 to t) in BALB/C mouse spleen at 10 mg/kg, iv by LC/MS-MS analysis; format: ADME, organism-based
[14] = system: HT-29; test: Induction of cell cycle arrest in human HT-29 cells assessed as accumulation of cells at S phase at 0.5 uM incubated for 24 hrs by BrdU and PI staining based flow cytometry analysis; format: functional
Summary of the method: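 HT29 cells exposed for 24h, stained with bromodeoxyuridine and propidium iodide, and cell-cycle distribution measured by flow cytometry.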

[15] = biological target: AMP-activated protein kinase (AMPK) alpha-1/beta-1/gamma-1 (Homo sapiens, UniProt P54619+Q13131+Q9Y478); test: Inhibition of AMPK alpha1/beta1/gamma1 (unknown origin) by FRET based Z-LYTE kinase assay; format: protein-complex assay
[16] = Tmax in BALB/C mouse spleen at 10 mg/kg, iv by LC/MS-MS analysis; format: ADME, organism-based
[17] = biological target: Serine/threonine-protein kinase 26 (Homo sapiens) (UniProt Q9P289); test: Inhibition of human MST4 assessed as remaining activity at 10 uM in presence of ATP by radiometric kinase assay relative to control
[18] = biological target: Calcium/calmodulin-dependent protein kinase type 1 (Homo sapiens) (UniProt Q14012); test: Inhibition of human CAMK1 assessed as remaining activity at 10 uM in presence of ATP by radiometric kinase assay relative to control
[19] = biological target: Ephrin type-B receptor 2 (Homo sapiens) (UniProt P29323); test: Inhibition of human EPH-B2 assessed as remaining activity at 10 uM in presence of ATP by radiometric kinase assay relative to control
[20] = biological target: Tyrosine-protein kinase BTK (Homo sapiens) (UniProt Q06187); test: Inhibition of human BTK assessed as remaining activity at 10 uM in presence of ATP by radiometric kinase assay relative to control
[21] = biological target: Protein kinase C zeta type (Homo sapiens) (UniProt Q05513); test: Inhibition of human PKCz assessed as remaining activity at 10 uM in presence of ATP by radiometric kinase assay relative to control
Sequence of Protein kinase C zeta type (Homo sapiens) (Q05513 whole entry): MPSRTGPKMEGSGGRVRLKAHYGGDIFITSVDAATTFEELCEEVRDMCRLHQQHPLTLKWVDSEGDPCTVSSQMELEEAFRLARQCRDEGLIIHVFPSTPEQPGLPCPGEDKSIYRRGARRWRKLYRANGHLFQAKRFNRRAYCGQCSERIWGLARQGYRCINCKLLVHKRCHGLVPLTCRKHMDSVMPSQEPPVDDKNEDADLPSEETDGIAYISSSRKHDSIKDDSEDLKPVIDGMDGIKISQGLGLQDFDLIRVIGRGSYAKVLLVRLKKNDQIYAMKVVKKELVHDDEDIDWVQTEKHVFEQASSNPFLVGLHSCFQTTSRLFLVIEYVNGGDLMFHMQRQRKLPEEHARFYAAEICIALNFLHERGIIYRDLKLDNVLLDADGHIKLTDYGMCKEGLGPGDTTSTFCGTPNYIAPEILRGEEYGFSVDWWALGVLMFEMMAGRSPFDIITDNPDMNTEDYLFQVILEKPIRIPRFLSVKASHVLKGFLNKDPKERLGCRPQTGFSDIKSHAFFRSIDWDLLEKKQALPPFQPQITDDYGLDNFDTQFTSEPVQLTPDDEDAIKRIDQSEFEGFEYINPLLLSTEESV

[22] = biological target: Calcium/calmodulin-dependent protein kinase kinase 2 (Homo sapiens) (UniProt Q96RR4); test: Inhibition of human CAMKKb assessed as remaining activity at 10 uM in presence of ATP by radiometric kinase assay relative to control
[23] = biological target: cAMP-dependent protein kinase (PKA) (Homo sapiens) (UniProt P22694+P17612+P22612); test: Inhibition of human PKA assessed as remaining activity at 10 uM in presence of ATP by radiometric kinase assay relative to control; format: protein assay
[24] = Clearance in BALB/C mouse plasma at 10 mg/kg, po by LC/MS-MS analysis; format: ADME, organism-based; summary of the method: as §1
[25] = biological target: Ribosomal protein S6 kinase alpha-3 (Homo sapiens, UniProt P51812); test: Inhibition of human RSK2 assessed as remaining activity at 10 uM in presence of ATP by radiometric kinase assay relative to control
Sequence of Ribosomal protein S6 kinase alpha-3 (P51812 whole entry): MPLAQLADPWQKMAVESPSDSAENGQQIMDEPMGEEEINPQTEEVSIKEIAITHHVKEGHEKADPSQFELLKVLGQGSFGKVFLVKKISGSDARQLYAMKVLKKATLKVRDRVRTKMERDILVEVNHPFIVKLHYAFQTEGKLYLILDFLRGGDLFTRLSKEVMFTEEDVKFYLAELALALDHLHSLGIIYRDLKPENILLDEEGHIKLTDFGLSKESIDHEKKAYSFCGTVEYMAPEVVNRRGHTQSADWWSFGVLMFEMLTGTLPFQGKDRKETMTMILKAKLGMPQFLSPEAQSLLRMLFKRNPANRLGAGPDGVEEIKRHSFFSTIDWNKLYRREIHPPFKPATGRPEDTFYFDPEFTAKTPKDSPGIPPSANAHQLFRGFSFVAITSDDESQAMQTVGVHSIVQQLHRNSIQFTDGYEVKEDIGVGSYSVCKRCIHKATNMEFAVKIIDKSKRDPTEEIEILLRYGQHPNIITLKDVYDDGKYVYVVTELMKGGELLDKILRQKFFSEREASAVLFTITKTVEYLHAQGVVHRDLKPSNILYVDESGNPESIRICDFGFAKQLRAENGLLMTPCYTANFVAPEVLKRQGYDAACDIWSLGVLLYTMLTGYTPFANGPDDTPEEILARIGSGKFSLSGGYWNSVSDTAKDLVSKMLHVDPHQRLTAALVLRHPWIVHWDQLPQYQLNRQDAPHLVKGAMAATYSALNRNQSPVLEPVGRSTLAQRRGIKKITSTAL

[26] = biological target: Mitogen-activated protein kinase 12 (Homo sapiens) (UniProt P53778); test: Inhibition of human p38g MAPK assessed as remaining activity at 10 uM in presence of ATP by radiometric kinase assay relative to control
Sequence of Mitogen-activated protein kinase 12 (Homo sapiens) (P53778 whole entry): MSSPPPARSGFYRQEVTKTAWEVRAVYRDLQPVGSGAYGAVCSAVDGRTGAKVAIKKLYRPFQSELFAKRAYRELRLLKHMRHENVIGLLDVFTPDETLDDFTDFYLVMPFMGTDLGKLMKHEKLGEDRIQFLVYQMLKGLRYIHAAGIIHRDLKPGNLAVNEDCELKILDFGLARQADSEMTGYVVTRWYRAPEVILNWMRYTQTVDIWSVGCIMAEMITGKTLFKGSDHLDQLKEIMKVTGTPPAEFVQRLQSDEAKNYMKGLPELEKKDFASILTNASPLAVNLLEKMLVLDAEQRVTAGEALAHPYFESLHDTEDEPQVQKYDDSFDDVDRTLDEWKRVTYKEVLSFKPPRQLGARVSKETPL

[27] = Tmax in BALB/C mouse plasma at 10 mg/kg, iv by LC/MS-MS analysis; format: ADME, organism-based
[28] = biological target: Serine/threonine-protein kinase Sgk1 (Homo sapiens) (UniProt O00141); test: Inhibition of human SGK1 assessed as remaining activity at 10 uM in presence of ATP by radiometric kinase assay relative to control
Sequence of Serine/threonine-protein kinase Sgk1 (Homo sapiens) (O00141 whole entry): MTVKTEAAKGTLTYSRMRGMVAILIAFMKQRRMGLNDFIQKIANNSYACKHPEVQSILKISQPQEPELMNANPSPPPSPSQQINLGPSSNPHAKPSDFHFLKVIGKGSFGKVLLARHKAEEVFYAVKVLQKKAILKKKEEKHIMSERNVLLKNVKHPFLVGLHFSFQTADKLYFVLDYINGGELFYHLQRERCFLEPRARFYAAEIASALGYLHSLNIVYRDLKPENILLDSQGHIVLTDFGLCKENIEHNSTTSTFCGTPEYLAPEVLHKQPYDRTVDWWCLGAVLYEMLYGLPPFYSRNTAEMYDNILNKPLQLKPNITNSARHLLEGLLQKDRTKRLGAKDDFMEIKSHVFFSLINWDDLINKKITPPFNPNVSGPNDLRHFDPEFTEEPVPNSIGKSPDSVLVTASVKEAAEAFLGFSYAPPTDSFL

[29] = biological target: Dual specificity protein kinase CLK2 (Homo sapiens, UniProt P49760); test: Inhibition of human CLK2 by FRET based Z-LYTE kinase assay
Sequence of Dual specificity protein kinase CLK2 (P49760 whole entry): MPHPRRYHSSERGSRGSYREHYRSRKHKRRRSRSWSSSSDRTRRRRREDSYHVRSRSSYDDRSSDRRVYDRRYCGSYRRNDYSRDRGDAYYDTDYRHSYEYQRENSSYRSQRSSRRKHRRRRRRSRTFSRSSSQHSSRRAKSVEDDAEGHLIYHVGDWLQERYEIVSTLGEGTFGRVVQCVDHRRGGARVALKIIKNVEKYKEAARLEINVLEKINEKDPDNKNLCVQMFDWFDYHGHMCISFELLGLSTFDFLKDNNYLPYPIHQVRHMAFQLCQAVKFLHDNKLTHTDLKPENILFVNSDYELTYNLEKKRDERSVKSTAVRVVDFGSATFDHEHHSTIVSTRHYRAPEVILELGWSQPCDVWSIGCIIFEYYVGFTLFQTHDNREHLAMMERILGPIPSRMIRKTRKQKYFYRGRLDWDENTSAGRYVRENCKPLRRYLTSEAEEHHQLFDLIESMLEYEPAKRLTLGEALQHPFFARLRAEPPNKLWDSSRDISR

N#Cc1cnc(Nc2cc(NC[C@H]3CNCCO3)c(C(F)(F)F)cn2)cn1 [SRA-737]
Activity [1]: 111%
Activity [2]: Active
Activity [3]: 95%
Activity [4]: 94%
Cmax [5]: 1620 nM
Activity [6]: 53%
Activity [7]: Active
Activity [8]: Toxic
Activity [9]: 7%
Activity [10]: 93%
Activity [11]: 124%
inhibition [12]: Active
AUC(0-t) [13]: 262 µM·h
Activity [14]: Active
IC50 [15]: 2970 nM
Tmax [16]: 30 min
Activity [17]: 44%
Activity [18]: 69%
Activity [19]: 102%
Activity [20]: 72%
Activity [21]: 92%
Activity [22]: 73%
Activity [23]: 93%
CL/F [24]: 36 mL/min/kg
Activity [25]: 19%
Activity [26]: 95%
Tmax [27]: 4.98 min
Activity [28]: 87%
IC50 [29]: 1370 nM
